ChEMBL document CHEMBL3399918, “In vitro radical scavenging and cytotoxic activities of novel hybrid selenocarbamates” (Bioorg Med Chem, 2015)

Legend:
MCF7 = test: Cytotoxicity against human MCF7 cells after 72 hrs by MTT assay; assay type: functional; conditions: MCF7, 72 h; for CC50: read-out: LC50 (the source's name)
Outline: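 MCF-7 cells grown in EMEM with 10% foetal calf serum, 2 mM L-glutamine, 100 units/mL penicillin, 100 µg/mL streptomycin. Exposed to five concentrations between 0.01 and 100 μM for 72 h, 37 °C, humidified 5% CO2; MTT read-out. GI50, TGI, LC50 relative to untreated controls; ≥3 independent experiments in quadruplicate.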

[1] = Cytotoxicity against human PC3 cells after 72 hrs by MTT assay; assay type: functional; conditions: PC-3, 72 h
Outline: (§1)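 CCRF-CEM, HT-29, PC-3 and HTB-54 cells grown in RPMI 1640 with 10% foetal calf serum, 2 mM L-glutamine, penicillin/streptomycin, 10 mM HEPES (pH 7.4). Five concentrations, 0.01–100 μM, 72 h at 37 °C, 5% CO2; MTT read-out. GI50, TGI and LC50 versus untreated controls; at least 3 independent experiments in quadruplicate.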

[2] = Antioxidant activity assessed as DPPH radical scavenging activity at 0.5 mg/ml after 180 mins; assay type: physicochemical; conditions: 3 h
Outline: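 Compounds in absolute ethanol, serially diluted from 1 mg/mL, mixed 1:1 with […] in ethanol. Final range 0.016–0.5 mg/mL, 6 concentrations. Incubated at 37 °C in the dark, with decolourisation followed at 517 nm at several time intervals. % scavenged = (A vehicle control − A sample)/A control × 100. Quadruplicate; mean ± SD.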

CCRF-CEM = test: Cytotoxicity against human CCRF-CEM cells after 72 hrs by MTT assay; assay type: functional; outline: as §1
[3] = Antioxidant activity assessed as ABTS radical scavenging activity by measuring Trolox equivalent antioxidant capacity after 6 mins; assay type: physicochemical; conditions: 0.1 h
Outline: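 ABTS dissolved in deionized water at 1 mg/mL, oxidised to radical cation with potassium persulfate (2.45 mM final), kept overnight at room temperature in dark, then diluted with 50% ethanol to A741 = 0.700 ± 0.02. Compound (1 mg/mL ethanol stock) added 1:10 (0.1 mg/mL); A741 decrease read after 6 min against 50% ethanol blank. Trolox positive control; quadruplicate; TEAC from calibration curve.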

[4] = Antioxidant activity assessed as ABTS radical scavenging activity at 0.1 mg/ml after 6 mins; assay type: physicochemical; conditions: 0.1 h
Outline: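 Diluted with 50% ethanol to A741 0.700 ± 0.02. A741 decrease read after 6 min against a 50% ethanol blank. % scavenged relative to a vehicle-plus-radical control. Quadruplicate.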

[5] = Cytotoxicity against human BEAS2B cells after 72 hrs by MTT assay; assay type: cell-based, BEAS-2B; conditions: for GI50 at 72 h: BEAS2B cells; for LC50 / TGI: beas-2b, 72 h
Outline: (§2)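 Non-malignant lines: 184B5 (normal breast) in Hams F-12/DMEM (50:50) with published supplements; BEAS-2B (bronchial epithelium) in Hams F-12/DMEM (50:50) with 10% foetal calf serum, 2 mM L-glutamine, penicillin/streptomycin. Compounds at five concentrations, 0.01–100 μM, 72 h, 37 °C, 5% CO2; MTT read-out. GI50, TGI, LC50 relative to untreated controls; ≥3 independent experiments in quadruplicate.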

[6] = Cytotoxicity against human 184B5 cells after 72 hrs by MTT assay; assay type: cell-based; conditions: for GI50 at 72 h: 184B5 cells; for LC50 / TGI: 184b5, 72 h; outline: as §2
[7] = Cytotoxicity against human HTB-54 cells after 72 hrs by MTT assay; assay type: functional; conditions: HTB-54, 72 h; for CC50: read-out: LC50 (the source's name); outline: as §1
HT-29 = test: Cytotoxicity against human HT-29 cells after 72 hrs by MTT assay; assay type: functional; conditions: HT-29, 72 h; outline: as §1

Row | SMILES | GI50 (MCF7) | TGI (MCF7) | CC50 (MCF7) | GI50 [1] | LC50 (concentration causing 50% net cell kill) [1] | TGI [1] | GI50 (CCRF-CEM) | LC50 (CCRF-CEM) | TGI (CCRF-CEM) | GI50 at 72 h [5] | LC50 [5] | TGI [5] | GI50 at 72 h [6] | LC50 [6] | TGI [6] | GI50 [7] | TGI [7] | CC50 [7] | GI50 (HT-29) | LC50 (HT-29) | other results
1 | CCOC(=O)Nc1ccc([Se][Se]c2ccc(NC(=O)OCC)cc2)cc1 | 9.9 µM | 39 µM | 68.3 µM | 28.8 µM | 75.7 µM | 52.2 µM | 24.6 µM | 74.3 µM | 49.5 µM | 16.1 µM | 71.9 µM | 44 µM | 5.7 µM | 58.7 µM | 16.7 µM | 31.2 µM | 56.6 µM | 82 µM | 26 µM | 76.1 µM | inhibition (INH) [2]: 37%; Activity [3]: 13.6 µg/µL; inhibition (INH) [4]: 21.3%; TGI (HT-29): 51.1 µM
2 | CCCCCCOC(=O)Nc1ccc([Se][Se]c2ccc(NC(=O)OCCCCCC)cc2)cc1 | 15.8 µM | 52.9 µM | 89.9 µM | 0.6 µM | 66.7 µM | 25.7 µM | 6.2 µM | 67.3 µM | 34.4 µM | 0.01 µM | 51.8 µM | 6.9 µM | 4.6 µM | 53.4 µM | 9.8 µM | 31 µM | 54.3 µM | 77.2 µM | 11 µM | 74.2 µM | inhibition (INH) [2]: < 16%; TGI (HT-29): 42.6 µM
3 | O=C(Nc1ccc([Se][Se]c2ccc(NC(=O)OCc3ccccc3)cc2)cc1)OCc1ccccc1 | 5.2 µM | 38.6 µM | 74.5 µM | 0.1 µM | 70.4 µM | 33.5 µM | 6.4 µM | 67.9 µM | 34.6 µM | 0.01 µM | 58.5 µM | 17.3 µM | 0.1 µM | 36.2 µM | 5.8 µM | 23.8 µM | 50.9 µM | 78 µM | 1.8 µM | 69 µM | inhibition (INH) [2]: 7.4%; TGI (HT-29): 35.4 µM
4 | CC(C)COC(=O)Nc1ccc([Se]C#N)cc1 | 18.1 µM | 45.5 µM | 73 µM | 21.6 µM | 73 µM | 47.3 µM | 9.3 µM | 68.7 µM | 38.3 µM | 26.9 µM | 72.1 µM | 49.5 µM | 5.8 µM | 60.9 µM | 21.6 µM | 27.1 µM | 51.2 µM | 75.4 µM | 8.1 µM | 63.7 µM | inhibition (INH) [2]: 27.1%; Activity [3]: 5.09 µg/µL; TGI (HT-29): 31.3 µM
5 | N#C[Se]c1ccc(NC(=O)Oc2ccc(Cl)cc2)cc1 | 6 µM | 26.3 µM | 63.6 µM | 6.4 µM | 57.9 µM | 18.7 µM | 18.3 µM | 71.8 µM | 45.1 µM | 9.3 µM | 68.7 µM | 38 µM | 5.6 µM | 59.8 µM | 19.9 µM | 13.8 µM | 41.4 µM | 69 µM | 11.8 µM | 68.7 µM | Activity [3]: 37.6 µg/µL; inhibition (INH) [4]: > 25%; TGI (HT-29): 40.3 µM
6 | Cc1ccc(OC(=O)Nc2ccc([Se][Se]c3ccc(NC(=O)Oc4ccc(C)cc4)cc3)cc2)cc1 | 6.9 µM | 37.7 µM | 74 µM | 4.4 µM | 64.8 µM | 28.2 µM | 21.4 µM | 75.6 µM | 48.5 µM | 0.7 µM | 61.8 µM | 19.2 µM | 3.5 µM | 37.2 µM | 7.6 µM | 24.9 µM | 57 µM | 89.1 µM | 7.9 µM | 70.9 µM | inhibition (INH) [2]: > 50%; TGI (HT-29): 39.4 µM
7 | CCCCCCOC(=O)Nc1ccc([Se]C#N)cc1 | 6.6 µM | 30.5 µM | 63.9 µM | 17.3 µM | 72 µM | 44.6 µM | 19.7 µM | 72.7 µM | 46.2 µM | 2.8 µM | 68 µM | 35.9 µM | 4.6 µM | 60.1 µM | 20 µM | 23.6 µM | 48.5 µM | 73 µM | 10.7 µM | 69.9 µM | inhibition (INH) [2]: > 25%; TGI (HT-29): 40.3 µM
8 | O=C(Nc1ccc([Se][Se]c2ccc(NC(=O)Oc3ccccc3)cc2)cc1)Oc1ccccc1 | 8 µM | 36.7 µM | 69 µM | 5.3 µM | 62.9 µM | 27.2 µM | 22.4 µM | 73.7 µM | 48.1 µM | 1.4 µM | 50.7 µM | 8.6 µM | 4.5 µM | 48.9 µM | 9 µM | 22.7 µM | 56.2 µM | 89.8 µM | 13 µM | 70.2 µM | inhibition (INH) [2]: 66.9%; TGI (HT-29): 41.6 µM
9 | N#C[Se]c1ccc(NC(=O)Oc2ccc(F)cc2)cc1 | 8.3 µM | 33.3 µM | 65.7 µM | 11.8 µM | 69 µM | 40.4 µM | 12.6 µM | 71.1 µM | 41.9 µM | 19.8 µM | 71.4 µM | 45.6 µM | 6.9 µM | 64.4 µM | 29.5 µM | 25 µM | 48.4 µM | 71.9 µM | 8.8 µM | 66.5 µM | Activity [3]: 20.8 µg/µL; inhibition (INH) [4]: > 25%; TGI (HT-29): 37.6 µM
10 | N#C[Se]c1ccc(NC(=O)OCc2ccccc2)cc1 | 8.7 µM | 38.8 µM | 68.9 µM | 3.7 µM | 62.5 µM | 27.8 µM | 23.2 µM | 73.7 µM | 48.4 µM | 0.1 µM | 66.6 µM | 34.4 µM | 5 µM | 60.7 µM | 21.9 µM | 27.6 µM | 50.8 µM | 74 µM | 13.3 µM | 69.1 µM | inhibition (INH) [2]: 3.7%; Activity [3]: 6.74 µg/µL; TGI (HT-29): 41.2 µM
11 | N#C[Se]c1ccc(NC(=O)OCC2c3ccccc3-c3ccccc32)cc1 | 7.6 µM | 34.6 µM | 67 µM | 2 µM | 70 µM | 34.3 µM | 7.5 µM | 66.7 µM | 34.2 µM | 7.9 µM | 68.2 µM | 38.4 µM | 5.5 µM | 62.5 µM | 25.8 µM | 23.8 µM | 48.4 µM | 73 µM | 15.5 µM | 70.2 µM | inhibition (INH) [2]: > 25%; Activity [3]: 7.02 µg/µL; TGI (HT-29): 42.8 µM
